Measurements collected from several papers.
Target: SRSF protein kinase 3 (SRPK3, Homo sapiens, UniProt Q9UPE1)

| SMILES | read-out | action | method | tested at | measurement | value |
| --- | --- | --- | --- | --- | --- | --- |
| CN1CCN(C(=O)c2ccc(NC(=O)Nc3ccc(N(C)c4ccnc(Nc5ccc(CS(C)(=O)=O)cc5)n4)cc3)cc2)CC1 | binding |  |  | 1 µM | remaining binding | 7.7% |
| N#Cc1ccc(NC(=O)Nc2ccccc2)cc1 | cell-free assay |  | competition with immobilised ligand | 25 µM | inhibition | 90.3% |
| C=CC(=O)N1CCC[C@@H](n2nc(-c3ccc(Oc4ccccc4)cc3)c3c(N)ncnc32)C1 | enzyme activity | inhibitor |  | 1 µM | inhibition | 16% |
| CCCCC(=O)Nc1ccc(-c2ccc3ncn(CCC)c(=O)c3c2)cn1 | binding |  | competition with immobilised ligand | 0.5 µM | remaining binding | 92% |
| CC(C)S(=O)(=O)c1ccc2nccc(Nc3ccc4sc(C5CCCC5)nc4c3)c2c1 | enzyme activity | inhibitor |  | 1 µM | activity vs control | 110% |
| Cc1ccc(NC(=O)c2ccnc(C(F)(F)F)c2)cc1-c1cc(OCCO)nc(N2CCOCC2)c1 | binding |  |  | 1 µM | remaining binding | 93% |
| C#Cc1cnc(Nc2ccnc(CO)c2)nc1Nc1ccccc1S(C)(=O)=NC#N (centres unmarked) | cell-free assay |  |  | 1 µM | remaining signal | 47% |
| CC#CC(=O)N1CCC[C@H]1c1nc(-c2ccc(C(=O)Nc3ccccn3)cc2)c2c(N)nccn12 | enzyme activity | inhibitor |  | 1 µM | inhibition | 0% |
